Screens deposited in PubChem BioAssay by Sanford-Burnham Center for Chemical Genomics.
hIAP inh = human IAP inhibition | inhibition, % at 10 µM | actives 0.12% (n = 330,000) | purified IAP, CDP-Star luminescence, 30 min;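 active means inhibition reaching a set limit with compound at 10 µM in the primary screen, cut at about 35% in these data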
Target sequence (P09923 whole entry, looked up): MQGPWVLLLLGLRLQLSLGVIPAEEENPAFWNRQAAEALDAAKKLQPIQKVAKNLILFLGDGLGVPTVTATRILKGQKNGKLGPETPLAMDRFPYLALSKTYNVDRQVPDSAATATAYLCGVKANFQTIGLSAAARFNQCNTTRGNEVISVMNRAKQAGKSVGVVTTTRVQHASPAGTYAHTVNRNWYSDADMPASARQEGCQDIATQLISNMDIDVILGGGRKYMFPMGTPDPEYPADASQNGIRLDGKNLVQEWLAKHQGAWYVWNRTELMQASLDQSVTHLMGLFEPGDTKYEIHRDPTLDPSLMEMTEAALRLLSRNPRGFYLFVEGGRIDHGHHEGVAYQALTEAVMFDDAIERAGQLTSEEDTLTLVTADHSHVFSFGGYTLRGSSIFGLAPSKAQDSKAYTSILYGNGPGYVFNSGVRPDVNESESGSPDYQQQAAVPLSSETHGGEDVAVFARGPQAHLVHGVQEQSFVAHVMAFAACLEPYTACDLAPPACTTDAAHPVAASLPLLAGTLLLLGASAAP
bIAP activator = increases bovine intestinal alkaline phosphatase activity; purified bovine IAP, CDP-star luminescence, 30 min; hits give high values; fold of DMSO-control signal, blank-subtracted; activation factor at 20 µM; actives 0.17% (n = 200,000);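 active means activation factor of 2 or more at 20 µM, a signal rise over negative controls twice the positive control's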
mIAP block = mouse IAP inhibition | purified mouse IAP, CDP-Star luminescence, 30 min | inhibition, % at 10 µM | actives 0.2% (n = 330,000) | AID 2806;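 active means inhibition of at least 40% at 10 µM in the primary screen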
bIAP inhibitor = blocks bovine intestinal alkaline phosphatase activity; purified bovine IAP, CDP-star luminescence, 30 min; inhibition, % at 20 µM; 190,000 tested, under 10 active; AID 1019;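 active means over 50% inhibition of intestinal alkaline phosphatase at 20 µM in the single-dose screen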
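Assay system – bovine IAP enzyme · Quantity – bovine IAP at 1/65,000,000 final dilution · Detection – CDP-star luminescence signal · Times – 30 min reaction at room temperature · Also added – CDP-star substrate at 30 µM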
mIAP activ = increases mouse intestinal alkaline phosphatase activity | muIAP, CDP-Star luminescence, 30 min; hits give high values; 1 = vehicle-only enzyme signal, 0 = enzyme-free wells | activation factor at 10 µM | actives 0.24% (n = 330,000) | AID 2805;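 active means activation factor of at least 2 at 20 µM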
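System: mouse IAP enzyme. Reagent: CDP-Star chemiluminescent phosphatase substrate. Benchmarks: DMSO wells, no-enzyme wells. Times: 30 min enzyme-substrate-compound incubation at room temperature. Detection: luminescence from enzymatic CDP-Star hydrolysis. Doses: test compounds delivered from DMSO solution.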
hIAP activ = human IAP activation. P09923. activation factor at 10 µM. AID 2524. purified human IAP, CDP-Star luminescence, 30 min; hits give high values; 1 = vehicle-only enzyme, 0 = enzyme-free background. actives 0.16% (n = 330,000);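 active means activation factor of the enzyme at least 2-fold when tested at 20 µM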
hIAP act confirm = human IAP activation confirmation; purified IAP, CDP-Star luminescence, 30 min; hits give low values; shares compounds with hIAP activ; AID 434926; actives 10% (n = 880); activation (%Activity, negative = activation), % at 8.3 µM;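 active means at least twofold enzyme activation in any of six single-dose repeats, which the averaged readout prints as negative percent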
mIAP inh conf = mouse IAP inhibition confirmation. inhibition, % at 10 µM. actives 4.7% (n = 11,000). shares compounds with mIAP block. purified mouse IAP, CDP-Star luminescence, 30 min. AID 434971;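 active means inhibition of at least 40% at 10 µM in either of the two replicates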
A number is an active result; i = inactive; nt = no result shown. Most compounds without a hit are left out; they make up all but 0.77% or so of the library.

SMILES	hIAP inh	bIAP activator	mIAP block	bIAP inhibitor	mIAP activ	hIAP activ	mIAP inh conf	others
CC(C)n1nc(C(=O)Nc2ccc3c(c2)OCO3)c2ccccc2c1=O	i	nt	i	nt	i	i	nt
c1ccc(-c2nnc(CN3CCC4(CC3)OCCO4)o2)cc1	41	i	i	i	i	i	nt	hIAP act confirm=i
COc1ccc2[nH]c3c(c2c1)CCN1C(=O)C(CC(=O)NC/C=C(\C)CCC=C(C)C)C[C@H](C(=O)N(C(C)C)C(C)C)[C@@]31C (stereo partly specified)	nt	nt	i	nt	2.2	nt	i
CCCn1c(SCCc2ccccc2)nc2c1c(=O)[nH]c(=O)n2C	i	i	i	i	i	i	nt
Cc1ccc(S(=O)(=O)Nc2ccc(O)c(Sc3ncn[nH]3)c2)cc1	i	i	50	i	i	i	65
CC(=O)NNc1ncnc2c1cnn2-c1ccc(C)c(Cl)c1	i	i	i	i	i	i	nt
CN(c1ccccc1C(=O)O)S(=O)(=O)c1ccc2c3c(cccc13)C(=O)N2	i	i	46	i	i	i	62
CCNc1nc(NCC)nc(Oc2ccc(OCc3ccccc3)nn2)n1	i	i	i	i	i	i	nt
CCCCn1c(N)c(N(CC(C)C)C(=O)CCNC(=O)c2ccc(Cl)cc2)c(=O)[nH]c1=O	i	nt	i	nt	i	i	nt
Cc1cccc(N2CCN(S(=O)(=O)c3c(C(=O)N4CCCCC4)c(C)n(C)c3C)CC2)c1C	i	nt	i	nt	i	i	nt
COc1ccc(C2=CC(=O)C[C@H](c3ccc(F)cc3)C2)cc1OC	i	nt	i	nt	i	i	nt
N#Cc1sc2nc(C3CC3)cc(-c3ccccc3)c2c1N	i	i	i	i	i	i	nt
O=c1oc2ccccc2c2oc3cc(O)c(O)cc3c12	70	nt	58	nt	i	i	67	hIAP act confirm=i
CCOC(=O)c1c(C)[nH]c(C(=O)N/N=C/c2cc([N+](=O)[O-])ccc2O)c1C	i	nt	i	nt	i	2.08	nt	hIAP act confirm=i
CN1CCN(C(=O)c2ccc(CNS(=O)(=O)c3ccc(F)c(Cl)c3)cc2)CC1	i	nt	i	nt	i	i	nt
O=C(NN1C(=O)/C(=C/c2ccc(O)cc2)SC1=S)c1ccccc1O	36	nt	40	nt	i	i	56	hIAP act confirm=i
O=C1CSC(=S)N1/N=C/c1ccc(Cl)c([N+](=O)[O-])c1	i	nt	50	nt	i	i	48
CC1CCCC(NC(=O)COC(=O)[C@@H](NC(=O)c2ccco2)C(C)C)C1C (stereo partly specified)	i	i	i	i	i	i	nt
COc1ccc(S(=O)(=O)Nc2ccc(O)c(Sc3ncn[nH]3)c2)cc1	i	i	63	i	i	i	72
COc1cccc(/C=C2/SC(=S)N(CC(=O)NNC(=O)c3ccccc3O)C2=O)c1	i	nt	i	nt	i	i	nt
CC(C)Oc1ccc(S(=O)(=O)N2CCCCC2)cc1NC(=O)C1CCC1	i	nt	i	nt	i	i	nt
CC(C)(C)OC(=O)N[C@@H](C(=O)OC(C)(C)C)c1ccc2ccccc2c1	i	nt	i	nt	i	i	nt
O=C(Nc1cccc(-c2cccc(Cl)c2)c1)C1CCN(Cc2ccon2)CC1	i	nt	i	nt	2.3	2	i	hIAP act confirm=i
O=C(CNc1cccc2ccccc12)N/N=C/C=C/c1ccco1	i	i	61	i	i	i	59
CN1C(=O)/C(=C/c2cc(N=Nc3ccccc3)ccc2O)SC1=S	46.4	i	40.2	i	i	i	nt	hIAP act confirm=i
SMILES	hIAP inh	bIAP activator	mIAP block	bIAP inhibitor	mIAP activ	hIAP activ	mIAP inh conf	others
CCCCc1ccc(NC(=O)CSc2nc3ncccc3[nH]2)cc1	i	nt	i	nt	i	2.15	nt	hIAP act confirm=i
O=C(Nc1cccc(-c2cccc(F)c2)c1)C1CCN(C2CCC2)CC1	i	nt	i	nt	3.1	2.2	i	hIAP act confirm=i
COc1ccc(/C=N/N2CCN(c3ccc(Cl)cc3)CC2)cc1O	i	nt	i	nt	i	i	nt
Cc1ccc(NC(=S)NC(=O)/C=C/c2ccco2)c(O)c1	i	i	47	i	i	i	54
O=C(Nc1ccccc1Cl)C1CCN(Cc2cnn(-c3ccccc3)c2-n2cccc2)CC1	i	i	i	i	i	i	nt
CCOc1ccc(CCNC(=O)COC(=O)COc2ccc(C(=O)CC)cc2)cc1OCC	i	nt	i	nt	i	i	nt
Cc1ccc(-c2cc(C(=O)N/N=C/c3cccnc3)n[nH]2)o1	i	i	i	i	i	i	nt
Cc1ccc(S(=O)(=O)N(C)c2ccc(C(=O)Nc3c(C)n(C)n(-c4ccccc4)c3=O)cc2)cc1	i	i	i	i	i	i	nt
O=C(NCC1CCCO1)c1cccc(Oc2ccc([N+](=O)[O-])cc2)c1 (stereo unspecified)	i	nt	i	nt	i	i	nt
Cc1c(Br)c(O)c(Br)c2sc(=O)oc12	i	nt	59	nt	i	i	65
O=C1N=c2ccccc2=C1c1sc(=S)n(NC(=O)c2ccccc2)c1O	i	nt	63.6	nt	i	i	64.4
O=C(Nc1cc(Cl)cc(Cl)c1)Nc1cnccn1	i	nt	i	nt	2.5	i	i
CC(=O)c1ccc(S(=O)(=O)N(CC(=O)NC2CC2)Cc2ccc(F)cc2)cc1	i	nt	i	nt	i	i	nt
COC(=O)/C=C1\N/C(=N/c2nc(C)c3cc(OC)ccc3n2)NC1=O	i	nt	i	nt	i	2.54	nt	hIAP act confirm=i
CCN(CC)C(=O)Cn1cc(S(=O)(=O)CC(=O)NCCc2ccccc2)c2ccccc21	i	nt	i	nt	i	i	nt
COc1cc2c(cc1OC)C(C)N(C(=O)Nc1ccccc1)CC2 (stereo unspecified)	i	nt	i	nt	i	i	nt
O=C(NC(=O)c1ccc(F)cc1F)Nc1ccc(Cl)cc1	i	nt	i	nt	i	i	nt
O=C(Nc1ccc(F)cc1)C1CCCCC1	i	i	i	i	i	i	nt
O=C1CC(c2ccc(O)c(O)c2)Oc2cc(O)cc(O)c21 (stereo unspecified)	44	nt	56	nt	i	i	53	hIAP act confirm=i
O=C(c1ccco1)N1CCN(CC(O)COc2ccc(Br)cc2)CC1 (stereo unspecified)	i	nt	i	nt	i	i	nt
CCOC(=O)c1ccc(CNC(=O)c2cc(COc3ccccc3SC)on2)o1	i	nt	i	nt	i	i	nt
CCn1c(CSc2nc3ccccc3s2)nnc1SCC(=O)c1ccc(O)c(O)c1	i	i	44	i	i	i	47
C/C(N)=C(/C#N)C(=O)CSc1nnc(COc2ccccc2Cl)o1	i	2.1	i	i	i	i	nt
O=C(Nc1cccc(Cl)c1)N1CCCCCC1	38.1	nt	i	nt	i	i	nt	hIAP act confirm=i
COc1cc(/C=N\NS(=O)(=O)c2ccccc2)cc(OC)c1OC	36.6	nt	i	nt	i	i	nt	hIAP act confirm=i
CC1CCCC(NC(=S)Nc2ccc(SC(F)F)cc2)C1C (stereo unspecified)	i	i	i	i	8.1	i	i
